Columns and labels:
Type in all cases: functional
Onchocerca gutturosa [1] = experiment: Mean motility score for treated Onchocerca gutturosa involving LLCMK2 feeder cells at a concentration of 1.95*10e-8 M at 96 h
How it was run: (§1)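 One male O. gutturosa per well over LLCMK2 feeder cells in MEM with 10% heat-inactivated FCS, antibiotics and bicarbonate, 5% CO2; compound introduced in DMSO (≤0.016%, equal DMSO in controls). Motility scored 0 (immotile) to 10 (maximal control activity) every 30 min to 4.5 h, then at 1, 2, 3, 4 and 7 days.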

Onchocerca gutturosa [2] = experiment: Mean motility score for treated Onchocerca gutturosa involving LLCMK2 feeder cells at a concentration of 4.88*10e-8M at 2 h
How it was run: (§2)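 Single male O. gutturosa worms (obtained following abattoir slaughter) per well in Eagle's MEM with 10% heat-inactivated fetal calf serum, penicillin, streptomycin, amphotericin B and bicarbonate, over LLCMK2 feeder cells, 5% CO2 in air. Drug dissolved in DMSO; controls received matched DMSO ≤0.016%. Motility scored 0 (immotile) to 10 (maximum control activity) every 30 min to 4.5 h, then days 1, 2, 3, 4, 7.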

Onchocerca gutturosa [3] = experiment: Mean motility score for treated Onchocerca gutturosa involving LLCMK2 feeder cells at a concentration of 1.95*10e-8 M at 1.5 h; how it was run: as §1
Onchocerca gutturosa [4] = experiment: Mean motility score for treated Onchocerca gutturosa involving LLCMK2 feeder cells at a concentration of 1.95*10e-8 M at 48 h; how it was run: as §1
Onchocerca gutturosa [5] = experiment: Mean motility score for treated Onchocerca gutturosa involving LLCMK2 feeder cells at a concentration of 1.95*10e-8 M at 0.5 h; how it was run: as §1
Onchocerca gutturosa [6] = experiment: Mean motility score for treated Onchocerca gutturosa involving LLCMK2 feeder cells at a concentration of 3.05*10e-8 M at […]; how it was run: as §1
Onchocerca gutturosa [7] = experiment: Mean motility score for treated Onchocerca gutturosa involving LLCMK2 feeder cells at a concentration of 3.1*10e-6 M at 4 h; how it was run: as §2
Onchocerca gutturosa [8] = experiment: Mean motility score for treated Onchocerca gutturosa involving LLCMK2 feeder cells at a concentration of 3.1*10e-6 M at 0.5 h; how it was run: as §2
Onchocerca gutturosa [9] = experiment: Mean motility score for treated Onchocerca gutturosa involving LLCMK2 feeder cells at a concentration of 3.1*10e-6 M at 96 h; how it was run: as §2
Onchocerca gutturosa [10] = experiment: Mean motility score for treated Onchocerca gutturosa involving LLCMK2 feeder cells at a concentration of 1.95*10e-8 M at 4 h; how it was run: as §1
Onchocerca gutturosa [11] = experiment: Mean motility score for treated Onchocerca gutturosa involving LLCMK2 feeder cells at a concentration of 1.95*10e-8 M at 3.5 h; details: in the assay text read “1.95*10e-7 M” for “1.95*10e-8 M”; how it was run: as §1
Onchocerca gutturosa [12] = experiment: Mean motility score for treated Onchocerca gutturosa involving LLCMK2 feeder cells at a concentration of 3.1*10e-6 M at 168 h; how it was run: as §2
Onchocerca gutturosa [13] = experiment: Mean motility score for treated Onchocerca gutturosa involving LLCMK2 feeder cells at a concentration of 3.05*10e-8 M at 0.5 h; how it was run: as §1
Onchocerca gutturosa [14] = experiment: Mean motility score for treated Onchocerca gutturosa involving LLCMK2 feeder cells at a concentration of 1.95*10e-8 M at 2.5 h; how it was run: as §1
Onchocerca gutturosa [15] = experiment: Mean motility score for treated Onchocerca gutturosa involving LLCMK2 feeder cells at a concentration of 4.88*10e-8M at 4 h; how it was run: as §2
Onchocerca gutturosa [16] = experiment: Mean motility score for treated Onchocerca gutturosa involving LLCMK2 feeder cells at a concentration of 3.1*10e-6 M at 3.5 h; how it was run: as §2
Onchocerca gutturosa [17] = experiment: Mean motility score for treated Onchocerca gutturosa involving LLCMK2 feeder cells at a concentration of 4.88*10e-8M at 3.5 h; how it was run: as §2
Onchocerca gutturosa [18] = experiment: Mean motility score for treated Onchocerca gutturosa involving LLCMK2 feeder cells at a concentration of 3.1*10e-6 M at 72 h; how it was run: as §2
Onchocerca gutturosa [19] = experiment: Mean motility score for treated Onchocerca gutturosa involving LLCMK2 feeder cells at a concentration of 3.1*10e-6 M at 2 h; how it was run: as §2
Onchocerca gutturosa [20] = experiment: Mean motility score for treated Onchocerca gutturosa involving LLCMK2 feeder cells at a concentration of 4.88*10e-8M at 168 h; how it was run: as §2
Acanthocheilonema viteae [21] = experiment: anti-filarial Activity was measured against Acanthocheilonema viteae in jirds at 50 mg/kg/day(5 days) dose
How it was run: (§3)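 Jirds with established B. pahangi or A. viteae infections were given drug once daily for 5 days by subcutaneous injection, at the maximum tolerated dose and, where supply allowed, graded lower doses. Tolerance was first checked in noninfected jirds with a single 200 mg/kg oral or subcutaneous dose, watching 72 h for excessive weight loss or death. Macrofilarial suppression was the read-out.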

Onchocerca gutturosa [22] = experiment: Mean motility score for treated Onchocerca gutturosa involving LLCMK2 feeder cells at a concentration of 1.94*10e-7M at 96 h; how it was run: as §1
Onchocerca volvulus = experiment: Colorimetric quantification of male Onchocerca volvulus viability, expressed as % inhibition of formazan formation at 5*10e-5 M conc. by using tetrazolium Dye MTT assay
How it was run: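 Male O. volvulus dissected from human nodules within 24 h (kept in medium on ice), cultured without feeder cells in medium with 10% serum; drug from DMSO stock. MTT after 96 h: single worm, 0.5 mg/mL MTT, 30 min at 36.5 °C, formazan dissolved in DMSO 1 h at room temperature, absorbance 490 nm against DMSO blank.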

Onchocerca gutturosa [23] = experiment: Mean motility score for treated Onchocerca gutturosa involving LLCMK2 feeder cells at a concentration of 1.21*10e-8M at 2 h; how it was run: as §1
Acanthocheilonema viteae [24] = experiment: anti-filarial Activity was measured against Acanthocheilonema viteae in jirds at 100 mg/kg/day(5 days) dose; how it was run: as §3
Onchocerca gutturosa [25] = experiment: Colorimetric quantification of male Onchocerca gutturosa viability, expressed as % inhibition of formazan formation at 1.94*10e-7M conc. by using tetrazolium Dye MTT assay
How it was run: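 Single intact male O. gutturosa, cultured with LLCMK2 feeder cells in MEM + 10% heat-inactivated FCS (5% CO2), drug added from DMSO (≤0.016% DMSO in controls). MTT read after 168 h: worm in 0.5 mg/mL MTT, 30 min at 36.5 °C, formazan solubilized in DMSO 1 h at room temperature, absorbance 490 nm vs DMSO blank.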

Onchocerca gutturosa [26] = experiment: Mean motility score for treated Onchocerca gutturosa involving LLCMK2 feeder cells at a concentration of 1.94*10e-7M at 168 h(O = IMMOTILE); how it was run: as §1
Onchocerca gutturosa [27] = experiment: Mean motility score for treated Onchocerca gutturosa involving LLCMK2 feeder cells at a concentration of 1.94*10e-7M at 1 h; how it was run: as §1
Onchocerca gutturosa [28] = experiment: Mean motility score for treated Onchocerca gutturosa involving LLCMK2 feeder cells at a concentration of 5*10e-5 M at 168 h(O = IMMOTILE); how it was run: as §2
Onchocerca gutturosa [29] = experiment: Mean motility score for treated Onchocerca gutturosa involving LLCMK2 feeder cells at a concentration of 1.94*10e-7M at 1.5 h; how it was run: as §1
Onchocerca gutturosa [30] = experiment: Mean motility score for treated Onchocerca gutturosa involving LLCMK2 feeder cells at a concentration of 1.21*10e-8M at 96 h; how it was run: as §1
Onchocerca gutturosa [31] = experiment: Mean motility score for treated Onchocerca gutturosa involving LLCMK2 feeder cells at a concentration of 1.94*10e-7M at 72 h; how it was run: as §1

C/C(=N\NC(=S)N1CCCCCC1)c1ccccn1
Motility (Onchocerca gutturosa [1]): 0 | Motility (Onchocerca gutturosa [2]): 8.8 | Motility (Onchocerca gutturosa [3]): 9.5 | Motility (Onchocerca gutturosa [4]): 2.5 | Motility (Onchocerca gutturosa [5]): 8.8 | Motility (Onchocerca gutturosa [6]): 8.5 | Motility (Onchocerca gutturosa [7]): 9 | Motility (Onchocerca gutturosa [8]): 9.5 | Motility (Onchocerca gutturosa [9]): 0 | Motility (Onchocerca gutturosa [10]): 10 | Motility (Onchocerca gutturosa [11]): 10 | Motility (Onchocerca gutturosa [12]): 0 | Motility (Onchocerca gutturosa [13]): 9.8 | Motility (Onchocerca gutturosa [14]): 9.3 | Motility (Onchocerca gutturosa [15]): 8.8 | Motility (Onchocerca gutturosa [16]): 9 | Motility (Onchocerca gutturosa [17]): 8.5 | Motility (Onchocerca gutturosa [18]): 0 | Motility (Onchocerca gutturosa [19]): 9.8 | Motility (Onchocerca gutturosa [20]): 0

C/C(=N\NC(S)=Nc1ccccc1N)c1ccccn1
Suppression (Acanthocheilonema viteae [21]): 100% | Motility (Onchocerca gutturosa [22]): 1.8 | Inhibition (Onchocerca volvulus): 53.8% | Motility (Onchocerca gutturosa [23]): 3.3 | Suppression (Acanthocheilonema viteae [24]): 100% | Inhibition (Onchocerca gutturosa [25]): 84.8% | Motility (Onchocerca gutturosa [26]): 0 | Motility (Onchocerca gutturosa [27]): 9.8 | Motility (Onchocerca gutturosa [28]): 0 | Motility (Onchocerca gutturosa [29]): 8 | Motility (Onchocerca gutturosa [30]): 3.8 | Motility (Onchocerca gutturosa [31]): 1.5
